Assay results as given in ChEMBL document CHEMBL1165943, “Design and synthesis of new anticancer pyrimidines with multiple-kinase inhibitory effect” (Bioorg Med Chem, 2010).
Activity calls are given as the source filed them. No cut-off for these calls is given here.

Assays:
[1] = test system: MDA-MB-435; experiment: Cytotoxicity against human MDA-MB-435 cells assessed as cell growth at 1 uM after 48 hrs by sulforhodamine B assay; format: functional; settings: MDA-MB-435, 48 h, read-out: Activity
[2] = test system: DU-145; experiment: Growth inhibition of human DU145 cells after 48 hrs by sulforhodamine B assay; format: functional, cell-based; settings: for CC50: read-out: LC50 (the source's name)
Procedure, shortened: (§1)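 Cells grown in RPMI 1640 with 5% FBS and 2 mM L-glutamine, seeded at 5,000–40,000 cells/well according to doubling time. After 24 h, time-zero plates are TCA-fixed. Five concentrations (10-fold or ½log dilutions, DMSO stocks) are applied for 48 h at 37 °C, 5% CO₂. Cells are TCA-fixed, SRB-stained and read at 515 nm. IC₅₀ is taken from [(Ti−Tz)/(C−Tz)]×100 = 50.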

[3] = test system: OVCAR-4; experiment: Cytotoxicity against human OVCAR4 cells assessed as cell growth at 0.01 uM after 48 hrs by sulforhodamine B assay; format: functional; settings: OVCAR-4, 48 h, read-out: Activity
[4] = test system: DU-145; experiment: Cytotoxicity against human DU145 cells assessed as cell growth at 0.001 uM after 48 hrs by sulforhodamine B assay; format: functional; settings: DU-145, 48 h, read-out: Activity
[5] = test system: COLO 205; experiment: Growth inhibition of human COLO205 cells after 48 hrs by sulforhodamine B assay; format: functional, cell-based; settings: COLO 205, 48 h; for CC50: read-out: LC50 (the source's name)
Procedure, shortened: (§2)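 Five-dose SRB assay. Cells in RPMI 1640 with 5% FBS and 2 mM L-glutamine were seeded at 5,000–40,000 cells/well, with a TCA-fixed time-zero plate (Tz) taken at 24 h. Compound stocks were in DMSO, serially diluted 10-fold or ½-log to five concentrations, and incubated 48 h at 37 °C. Plates were stained with SRB and read at 515 nm. IC₅₀ was taken where [(Ti−Tz)/(C−Tz)]×100 = 50.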

[6] = test system: IGROV-1; experiment: Cytotoxicity against human IGROV1 cells assessed as cell growth at 100 nM after 48 hrs by sulforhodamine B assay; format: functional; settings: IGROV-1, 48 h, read-out: Activity
[7] = test system: UACC-62; experiment: Cytotoxicity against human UACC62 cells assessed as cell growth at 10 uM after 48 hrs by sulforhodamine B assay; format: functional; settings: UACC-62, 48 h, read-out: Activity
[8] = target: DNA-dependent protein kinase catalytic subunit (Homo sapiens) (UniProt P78527); experiment: Inhibition of DNA-PK at 10 uM by HotSpot assay
[9] = test system: IGROV-1; experiment: Cytotoxicity against human IGROV1 cells assessed as cell growth at 0.001 uM after 48 hrs by sulforhodamine B assay; format: functional; settings: IGROV-1, 48 h, read-out: Activity
[10] = target: Fibroblast growth factor receptor 1 (Homo sapiens) (UniProt P11362); experiment: Inhibition of FGFR1 at 10 uM by HotSpot assay
[11] = test system: CAKI-1; experiment: Cytotoxicity against human Caki1 cells assessed as cell growth at 100 nM after 48 hrs by sulforhodamine B assay; format: functional; settings: CAKI-1, 48 h, read-out: Activity
[12] = test system: COLO 205; experiment: Cytotoxicity against human COLO205 cells assessed as cell growth at 100 nM after 48 hrs by sulforhodamine B assay; format: functional; settings: COLO 205, 48 h, read-out: Activity
Procedure, shortened: (§3)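 Cells grown in RPMI 1640 with 5% FBS and 2 mM L-glutamine, seeded at 5,000–40,000 cells/well by doubling time. Time-zero plates TCA-fixed after 24 h. Five concentrations (10-fold or half-log dilutions from DMSO stock) added; 48 h at 37 °C, 5% CO2. Cold TCA fixation (final 10%, 60 min, 4 °C), 0.4% SRB stain, dye solubilized in 10 mM trizma base, A515.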

[13] = target: BDNF/NT-3 growth factors receptor (Homo sapiens) (UniProt Q16620); experiment: Inhibition of NTRK2 at 10 uM by HotSpot assay
[14] = test system: UO-31; experiment: Cytotoxicity against human UO31 cells assessed as cell growth at 0.01 uM after 48 hrs by sulforhodamine B assay; format: functional; settings: UO-31, 48 h, read-out: Activity
[15] = test system: U-251; experiment: Cytotoxicity against human U251 cells assessed as cell growth at 1 uM after 48 hrs by sulforhodamine B assay; format: functional; settings: U-251, 48 h, read-out: Activity
[16] = test system: SF-539; experiment: Growth inhibition of human SF539 cells after 48 hrs by sulforhodamine B assay; format: functional, cell-based; settings: for CC50: read-out: LC50 (the source's name); procedure, shortened: as §1
[17] = test system: MOLT-4; experiment: Growth inhibition of human MOLT4 cells after 48 hrs by sulforhodamine B assay; format: functional, cell-based; settings: MOLT-4, 48 h; for CC50: read-out: LC50 (the source's name); procedure, shortened: as §1
[18] = target: Receptor-type tyrosine-protein kinase FLT3 (Homo sapiens) (UniProt P36888); experiment: Inhibition of FLT3 at 10 uM by HotSpot assay
[19] = test system: CAKI-1; experiment: Cytotoxicity against human Caki1 cells assessed as cell growth at 0.01 uM after 48 hrs by sulforhodamine B assay; format: functional; settings: CAKI-1, 48 h, read-out: Activity; procedure, shortened: as §3
[20] = test system: MDA-MB-231; experiment: Cytotoxicity against human MDA-MB-231 cells assessed as cell growth at 1 uM after 48 hrs by sulforhodamine B assay; format: functional; settings: MDA-MB-231, 48 h, read-out: Activity
[21] = test system: OVCAR-3; experiment: Cytotoxicity against human OVCAR-3 cells assessed as cell growth at 0.01 uM after 48 hrs by sulforhodamine B assay; format: functional; settings: OVCAR-3, 48 h, read-out: Activity
[22] = test system: M14; experiment: Cytotoxicity against human M14 cells assessed as cell growth at 0.001 uM after 48 hrs by sulforhodamine B assay; format: functional; settings: M14, 48 h, read-out: Activity
[23] = test system: K562; experiment: Growth inhibition of human K562 cells after 48 hrs by sulforhodamine B assay; format: functional, cell-based; settings: for CC50: read-out: LC50 (the source's name); procedure, shortened: as §1
[24] = test system: 786-0; experiment: Growth inhibition of human 786-0 cells after 48 hrs by sulforhodamine B assay; format: functional, cell-based; settings: 786-0, 48 h; procedure, shortened: as §2
[25] = test system: KM12; experiment: Growth inhibition of human KM12 cells after 48 hrs by sulforhodamine B assay; format: functional, cell-based; settings: KM12, 48 h; for CC50: read-out: LC50 (the source's name); procedure, shortened: as §1
[26] = test system: HOP-92; experiment: Cytotoxicity against human HOP92 cells assessed as cell growth at 100 nM after 48 hrs by sulforhodamine B assay; format: functional; settings: HOP-92, 48 h, read-out: Activity

BDNF/NT-3 growth factors receptor (Homo sapiens), sequence (Q16620 32-822 limits assumed): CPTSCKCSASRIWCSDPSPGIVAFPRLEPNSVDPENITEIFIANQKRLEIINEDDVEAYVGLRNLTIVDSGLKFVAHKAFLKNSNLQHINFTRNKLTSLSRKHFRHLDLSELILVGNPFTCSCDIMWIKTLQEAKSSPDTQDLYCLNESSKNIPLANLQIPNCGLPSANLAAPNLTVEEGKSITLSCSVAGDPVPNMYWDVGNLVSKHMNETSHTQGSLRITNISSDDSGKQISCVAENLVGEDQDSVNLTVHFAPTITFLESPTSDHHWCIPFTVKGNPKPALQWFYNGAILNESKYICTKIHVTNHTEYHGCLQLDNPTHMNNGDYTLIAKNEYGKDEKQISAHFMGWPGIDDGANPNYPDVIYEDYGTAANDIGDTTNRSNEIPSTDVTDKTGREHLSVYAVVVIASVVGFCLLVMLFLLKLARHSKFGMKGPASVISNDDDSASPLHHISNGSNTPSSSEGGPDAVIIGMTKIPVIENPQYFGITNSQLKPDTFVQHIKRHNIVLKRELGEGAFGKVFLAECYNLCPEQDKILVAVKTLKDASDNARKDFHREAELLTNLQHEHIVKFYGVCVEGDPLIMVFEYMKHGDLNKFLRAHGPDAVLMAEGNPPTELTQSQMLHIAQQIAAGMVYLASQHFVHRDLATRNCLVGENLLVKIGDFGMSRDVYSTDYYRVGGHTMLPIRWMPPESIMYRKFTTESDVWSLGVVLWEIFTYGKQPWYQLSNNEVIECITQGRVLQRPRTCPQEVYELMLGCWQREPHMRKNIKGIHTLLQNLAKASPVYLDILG
Receptor-type tyrosine-protein kinase FLT3 (Homo sapiens), sequence (P36888 whole entry): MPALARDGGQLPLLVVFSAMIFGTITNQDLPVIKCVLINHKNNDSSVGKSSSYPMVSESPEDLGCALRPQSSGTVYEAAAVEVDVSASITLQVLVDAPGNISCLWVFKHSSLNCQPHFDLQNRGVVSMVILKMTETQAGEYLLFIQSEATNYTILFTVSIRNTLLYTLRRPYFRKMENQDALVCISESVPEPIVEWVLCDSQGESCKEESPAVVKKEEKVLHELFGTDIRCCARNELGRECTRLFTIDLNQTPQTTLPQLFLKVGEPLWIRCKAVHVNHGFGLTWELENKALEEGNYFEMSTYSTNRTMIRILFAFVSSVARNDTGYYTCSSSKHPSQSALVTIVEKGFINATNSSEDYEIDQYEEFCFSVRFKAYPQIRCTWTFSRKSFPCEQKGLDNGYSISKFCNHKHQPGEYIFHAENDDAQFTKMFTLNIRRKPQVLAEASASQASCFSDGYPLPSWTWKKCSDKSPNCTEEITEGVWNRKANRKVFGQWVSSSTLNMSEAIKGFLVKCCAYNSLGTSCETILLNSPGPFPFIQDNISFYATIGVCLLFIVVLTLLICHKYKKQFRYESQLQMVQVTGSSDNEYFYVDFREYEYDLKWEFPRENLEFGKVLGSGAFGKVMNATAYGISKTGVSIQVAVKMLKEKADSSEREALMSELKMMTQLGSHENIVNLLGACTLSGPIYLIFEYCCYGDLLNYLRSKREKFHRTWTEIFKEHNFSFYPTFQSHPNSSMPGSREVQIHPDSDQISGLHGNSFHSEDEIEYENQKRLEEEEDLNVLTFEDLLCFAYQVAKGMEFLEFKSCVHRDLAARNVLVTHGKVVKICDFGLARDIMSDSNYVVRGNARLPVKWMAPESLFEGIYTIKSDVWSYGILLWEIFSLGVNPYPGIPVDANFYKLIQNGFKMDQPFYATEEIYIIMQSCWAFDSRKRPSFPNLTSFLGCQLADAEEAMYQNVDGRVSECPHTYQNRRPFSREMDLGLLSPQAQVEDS
Fibroblast growth factor receptor 1 (Homo sapiens), sequence (P11362 22-822 limits assumed): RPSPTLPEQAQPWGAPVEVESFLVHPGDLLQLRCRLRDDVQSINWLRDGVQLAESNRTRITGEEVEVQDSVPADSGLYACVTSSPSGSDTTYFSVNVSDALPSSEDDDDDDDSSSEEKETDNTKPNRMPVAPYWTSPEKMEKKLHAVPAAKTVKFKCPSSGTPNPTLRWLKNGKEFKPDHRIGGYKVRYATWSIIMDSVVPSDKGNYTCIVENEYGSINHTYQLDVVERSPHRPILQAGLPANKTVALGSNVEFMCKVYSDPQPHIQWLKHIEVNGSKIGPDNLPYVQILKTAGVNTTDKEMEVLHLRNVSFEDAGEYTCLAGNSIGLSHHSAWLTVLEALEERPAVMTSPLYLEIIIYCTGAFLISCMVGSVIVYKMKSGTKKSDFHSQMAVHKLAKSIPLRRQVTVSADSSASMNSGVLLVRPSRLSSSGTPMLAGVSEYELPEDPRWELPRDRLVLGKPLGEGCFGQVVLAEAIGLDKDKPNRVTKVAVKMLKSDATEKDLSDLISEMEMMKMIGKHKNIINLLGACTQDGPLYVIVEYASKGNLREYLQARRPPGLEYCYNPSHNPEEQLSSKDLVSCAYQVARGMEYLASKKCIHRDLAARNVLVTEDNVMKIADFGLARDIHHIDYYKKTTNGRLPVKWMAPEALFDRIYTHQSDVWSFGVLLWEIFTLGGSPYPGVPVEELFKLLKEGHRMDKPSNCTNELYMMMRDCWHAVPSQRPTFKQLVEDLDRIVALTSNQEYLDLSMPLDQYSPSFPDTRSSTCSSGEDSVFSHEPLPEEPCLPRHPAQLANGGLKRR

## CC(=O)Nc1cccc(-c2ccc(-c3ccnc(NC(=O)Nc4cc(C(F)(F)F)cc(C(F)(F)F)c4)n3)cn2)c1.Cl
[1]
  growth at 1 µM: -18%
[2]; Homo sapiens, DU-145, 48 h
  GI50: 6.57 µM
  TGI: 19.6 µM
  CC50: 47 µM
[2]; Homo sapiens, DU-145, 48 h, read-out: IC50
  IC50: 6.57 µM
[3]
  growth at 0.01 µM: 78%
[4]
  growth at 0.001 µM: 112%
[5]
  GI50: 11 µM
  IC50: 11 µM
  TGI: > 100 µM
  CC50: > 100 µM
[6]
  growth at 0.1 µM: 89%
[7]
  growth at 10 µM: 100%
[8]
  inhibition: < 50%
[9]
  growth at 0.001 µM: 95%
[10]
  inhibition: < 50%
[11]
  growth at 0.1 µM: 64%
[12]
  growth at 0.1 µM: 96%
[13]
  inhibition: < 50%
[14]
  growth at 0.01 µM: 87%
[15]
  growth at 1 µM: -32%
[16]; Homo sapiens, SF-539, 48 h
  GI50: 5.48 µM
  TGI: 18.9 µM
  CC50: 44.3 µM
[16]; Homo sapiens, SF-539, 48 h, read-out: IC50
  IC50: 5.48 µM
[17]
  GI50: 1.98 µM
  IC50: 1.98 µM
  TGI: > 100 µM
  CC50: > 100 µM
[18]
  inhibition: 50%
[19]
  growth at 0.01 µM: 104%
[20]
  growth at 1 µM: 30%
[21]
  growth at 0.01 µM: 105%
[22]
  growth at 0.001 µM: 94%
[23]
  TGI: inactive
[23]; K562, 48 h
  GI50: 1.87 µM
  IC50: 1.87 µM
  CC50: > 100 µM
[24]
  GI50: 3.66 µM
  IC50: 3.66 µM
  LC50 (50% lethal concentration): 39.9 µM
  TGI: 15.9 µM
[25]
  GI50: 2.59 µM
  IC50: 2.59 µM
  TGI: 8.01 µM
  CC50: 27.9 µM

## CC(=O)c1ccccc1-c1ccc(-c2ccnc(NC(=O)Nc3cc(N4CCOCC4)cc(C(F)(F)F)c3)n2)cn1
[1]
  growth at 1 µM: 71%
[2]; Homo sapiens, DU-145, 48 h
  TGI: > 100 µM
  CC50: > 100 µM
[2]; du-145
  IC50: Not Active
[26]
  growth at 0.1 µM: 91%
[3]
  growth at 0.01 µM: 108%
[4]
  growth at 0.001 µM: 100%
[5]
  GI50: > 63.2 µM
  IC50: > 100 µM
  TGI: > 100 µM
  CC50: > 100 µM
[6]
  growth at 0.1 µM: 87%
[7]
  growth at 10 µM: 63%
[9]
  growth at 0.001 µM: 98%
[11]
  growth at 0.1 µM: 84%
[12]
  growth at 0.1 µM: 107%
[14]
  growth at 0.01 µM: 91%
[15]
  growth at 1 µM: 63%
[16]; Homo sapiens, SF-539, 48 h
  TGI: > 100 µM
  CC50: > 100 µM
[16]; sf-539
  IC50: Not Active
[17]
  GI50: > 100 µM
  IC50: > 100 µM
  TGI: > 100 µM
  CC50: > 100 µM
[19]
  growth at 0.01 µM: 92%
[20]
  growth at 1 µM: 35%
[21]
  growth at 0.01 µM: 95%
[22]
  growth at 0.001 µM: 94%
[23]; K562, 48 h
  GI50: > 100 µM
  IC50: > 100 µM
  TGI: > 100 µM
  CC50: > 100 µM
[24]
  GI50: 9.42 µM
  IC50: 13 µM
  LC50 (50% lethal concentration): > 100 µM
  TGI: > 100 µM
[25]
  GI50: > 100 µM
  IC50: > 100 µM
  TGI: > 100 µM
  CC50: > 100 µM
